Results reported in ChEMBL document CHEMBL1132117, “Novel potential agents for human cytomegalovirus infection: synthesis and antiviral activity evaluation of benzothiadiazine dioxide acyclonucleosides” (J Med Chem, 1999).
Converted amounts (≈) assume the structure as drawn.

Legend:
HEL [1] = test: The minimum cytotoxic concentration was measured on Human Embryonic Lung (HEL) cells; assay type: functional
Method in brief: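 Minimum toxic concentration is the lowest concentration giving a microscopically detectable change in morphology of normal HEL cells. Duplicate assays.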

[2] = tested on: Human immunodeficiency virus 2; test: Concentration of the required to protect CEM cells of Human T-lymphocyte against Cytopathogenicity of HIV-2 by 50%; assay type: functional, organism-based; settings: Human immunodeficiency virus 2, CCRF-CEM
Method in brief: (§1)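 CEM cells at 4 × 10⁵ cells/mL infected with HIV-1 (IIIB) or HIV-2 (ROD) at ~100 CCID₅₀/mL, then mixed with serial compound dilutions. Giant cell formation scored microscopically after 4 days. Triplicate assays.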

Human betaherpesvirus 5 [3] = test: The concentration required to reduce virus plaque formation by 50% was measured on AD-169 strains of human cytomegalovirus; assay type: functional, organism-based
HEL [4] = test: The concentration required to reduce cell growth by 50% was measured on Human Embryonic Lung (HEL) cells; assay type: functional
Method in brief: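 HEL fibroblasts seeded at 5 × 10³ cells/well and grown 24 h, then given compound dilutions in duplicate. Cells counted with a Coulter counter after 3 days at 37 °C in 5% CO₂.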

Human alphaherpesvirus 3 [5] = test: The concentration required to reduce virus plaque formation by 50% was measured on YS strain of VZV expressing viral thymidine kinase(TK+); assay type: functional, organism-based
Human betaherpesvirus 5 [6] = test: The concentration required to reduce virus plaque formation by 50% was measured on Davis strains of human cytomegalovirus; assay type: functional, organism-based
Human alphaherpesvirus 3 [7] = test: The concentration required to reduce virus plaque formation by 50% was measured on YS/Rstrain of VZV expressing viral thymidine kinase(TK-); assay type: functional, organism-based
[8] = tested on: Human immunodeficiency virus 1; test: Concentration of the required to protect CEM cells of Human T-lymphocyte against Cytopathogenicity of HIV-1(III-B) by 50%; assay type: functional, organism-based; settings: Human immunodeficiency virus 1, CCRF-CEM; method in brief: as §1
Human alphaherpesvirus 3 [9] = test: The concentration required to reduce virus plaque formation by 50% was measured on OKA strain of VZV expressing viral thymidine kinase(TK+); assay type: functional, organism-based
CCRF-CEM = test: The concentration required to reduce 50% cell viability on CEM cells of Human T-lymphocyte; assay type: functional
Method in brief: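 Uninfected CEM cells exposed to compound dilutions. Triplicate assays.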

Human alphaherpesvirus 3 [10] = test: The concentration required to reduce virus plaque formation by 50% was measured on 07/1 strain of VZV expressing viral thymidine kinase(TK-); assay type: functional, organism-based

| SMILES | MCC (HEL [1]) [µg/mL] | EC50 [2] [µg/mL] | IC50 (Human betaherpesvirus 5 [3]) [µg/mL] | CC50 (HEL [4]) [µg/mL] | IC50 (Human alphaherpesvirus 3 [5]) [µg/mL] | IC50 (Human betaherpesvirus 5 [6]) [µg/mL] | IC50 (Human alphaherpesvirus 3 [7]) [µg/mL] | EC50 [8] [µg/mL] | IC50 (Human alphaherpesvirus 3 [9]) [µg/mL] | CC50 (CCRF-CEM) [µg/mL] | IC50 (Human alphaherpesvirus 3 [10]) [µg/mL] |
| --- | --- | --- | --- | --- | --- | --- | --- | --- | --- | --- | --- |
| O=C1c2ccccc2NS(=O)(=O)N1COCCO | > 50 | > 40 | > 50 | 160 (≈ 588 µM) | > 50 | > 50 | > 50 | > 40 | > 50 | > 200 | > 50 |
| O=C1c2ccccc2NS(=O)(=O)N1Cc1ccccc1 | 50 | > 200 | > 20 | > 50 | > 50 | > 20 | > 50 | > 200 | > 50 | > 200 | 48 (≈ 166 µM) |
| CC(=O)OCCOCN1c2ccccc2C(=O)NS1(=O)=O | > 50 | > 200 | > 50 | > 200 | > 50 | > 50 | > 50 | > 200 | > 50 | > 200 | > 50 |
| CC(=O)OCCOCN1C(=O)c2ccccc2NS1(=O)=O | > 50 | > 200 | > 50 | > 200 | > 50 | > 50 | > 50 | > 200 | > 50 | > 200 | > 50 |
| O=C1NS(=O)(=O)N(COCc2ccccc2)c2ccccc21 | > 50 | > 40 | > 50 | > 50 | > 50 | > 50 | > 50 | > 40 | > 50 | > 200 | > 50 |
| CC(=O)OCCOCN1c2ccccc2C(=O)N(Cc2ccccc2)S1(=O)=O | 50 | > 40 | > 20 | 100 (≈ 247 µM) | > 50 | > 50 | > 20 | > 40 | 42 (≈ 104 µM) | 103 (≈ 255 µM) | 44 (≈ 109 µM) |
| O=C(OCCOCN1c2ccccc2C(=O)N(Cc2ccccc2)S1(=O)=O)c1ccccc1 | 50 | > 40 | 13 (≈ 27.9 µM) | 17 (≈ 36.4 µM) | > 20 | > 20 | 12 (≈ 25.7 µM) | > 40 | > 20 | 100 (≈ 214 µM) | > 20 |
| O=C1c2ccccc2N(COCCO)S(=O)(=O)N1Cc1ccccc1 | > 50 | > 40 | > 20 | 125 (≈ 345 µM) | > 50 | > 50 | > 20 | > 40 | 43 (≈ 119 µM) | 89 (≈ 246 µM) | 55 (≈ 152 µM) |
| O=C1NS(=O)(=O)N(COCCO)c2ccccc21 | > 50 | > 40 | > 50 | 112 (≈ 411 µM) | > 50 | > 50 | > 50 | > 40 | > 50 | 15 (≈ 55.1 µM) | > 50 |
| CCCOCN1c2ccccc2C(=O)NS1(=O)=O | > 50 | > 40 | > 50 | > 50 | > 50 | > 50 | > 50 | > 40 | > 50 | > 200 | > 50 |
| C#CCOCN1c2ccccc2C(=O)N(Cc2ccccc2)S1(=O)=O | 50 | > 8 | 12 (≈ 33.7 µM) | > 50 | 24 (≈ 67.3 µM) | 12 (≈ 33.7 µM) | 13 (≈ 36.5 µM) | > 8 | 21 (≈ 58.9 µM) | 23 (≈ 64.5 µM) | 11 (≈ 30.9 µM) |
| O=C1c2ccccc2N(Cc2ccccc2)S(=O)(=O)N1COCc1ccccc1 | 20 | 20 (≈ 49 µM) | 3.5 (≈ 8.57 µM) | > 40 | > 5 | 3.7 (≈ 9.06 µM) | 3 (≈ 7.34 µM) | 15 (≈ 36.7 µM) | > 5 | 100 (≈ 245 µM) | > 5 |
| O=C1c2ccccc2N(COCc2ccccc2)S(=O)(=O)N1Cc1ccccc1 | > 50 | > 8 | 8 (≈ 19.6 µM) | > 50 | 20 (≈ 49 µM) | 11 (≈ 26.9 µM) | > 5 | > 8 | 20 (≈ 49 µM) | 25 (≈ 61.2 µM) | > 5 |
| Nc1nc2c(ncn2COCCO)c(=O)[nH]1 [ACYCLOVIR] | > 50 | – | – | > 200 | – | – | – | – | – | – | – |
| Nc1nc2c(ncn2COC(CO)CO)c(=O)[nH]1 [GANCICLOVIR] | > 50 | – | 1.2 (≈ 4.7 µM) | > 50 | – | 1.9 (≈ 7.44 µM) | – | – | – | – | – |
